Calb biofilm kill: kills Candida albicans biofilms; C. albicans biofilm + clotrimazole, Alamar Blue; inhibition, % at 6 µM; 85,000 tested, 0.14% active;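 active = inhibition above 20%; inactive = inhibition below 20%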;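 note: preformed 24 hr biofilms exposed to compound for 48 hr; 0% = biofilm without compound and 100% = blank killed by clotrimazole plus chlorhexidine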
Lung fibro prol: blocks proliferation of human lung fibroblasts; LL 47 human lung fibroblast viability, ATP luminescence; hits give low values; 85,000 tested, 1.1% active; viability, % at 10 µM;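 active = viability at or below 50% in the single dose screen; inactive = viability above 50%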;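 note: compound exposure lasted 72 h before the ATP readout; 100% = median luminescence of untreated cell-only wells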
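material = human LL 47 lung fibroblast cells | dosing = compounds added from tenfold dosing solution, 0.1% DMSO final | timing = overnight cell rest, 72 h compound treatment at 37 °C | measured by = CellTiter-Glo luminescence measuring cellular ATP | evaluation = % viability versus median cells-only luminescence | control set = cell-only wells, no compound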
HCT116 bCat-KO: beta-catenin-lacking colon tumor cell growth suppression. 140,000 tested, 1.5% active. HCT116 beta-catenin knockout viability, CellTiter-Glo, 60 h; hits give low values. viability, % at 10 µM;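 active = viability at or under a set limit, the compound median less 4 SD, cut at about 6% in these data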;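 note: 0% = Hyamine 1622 control at 20 µM and 100% = untreated cell control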
HUVEC inhibit: human endothelial cell proliferation inhibition; viability, % at 10 µM (by protocol); 86,000 tested, 1.1% active; HUVEC proliferation, CellTiter-Glo luminescence, 72 h; hits give low values;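 active = viability at or below 30%; inactive = viability above 30%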;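 note: 100% = median luminescence of DMSO-only cell control wells on each plate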
H69AR growth 86K: growth inhibitors of human H69AR lung tumor cells; H69AR lung tumor viability, ATP luminescence, 72 h; hits give low values; AID 598; 85,000 tested, 6% active; viability, % at 10 µM;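 active = viability at or below 40%; inactive = viability above 40%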;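 note: multidrug resistant small cell line overexpressing MRP-1 efflux transporter; 100% = mean luminescence of untreated control wells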
PTEN del growth: PTEN-deleted cell growth suppression; HCT116 PTEN-null viability, CellTiter-Glo, 60 h; hits give low values; viability, % at 10 µM; 140,000 tested, 1.2% active;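 active = viability at or below a set limit, 4 SD under the median of all tested compounds, cut at about 3.7% in these data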;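 note: PTEN knockout HCT116 line with beta catenin targeted HCT116 as companion control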
* = called active by the depositor; . = not tested or not shown. Shown is part of a subset that was picked to be rich in hits.

SMILES | Calb biofilm kill | Lung fibro prol | HCT116 bCat-KO | HUVEC inhibit | H69AR growth 86K | PTEN del growth
O=C(CSc1nnc2c3c4c(sc3ncn12)CCCC4)NCc1ccco1 | 3 | 102 | 53 | 90 | 28* | 56
N#Cc1nc(-c2ccc(OCc3ccccc3)cc2)oc1NCCCn1ccnc1 | 7 | 92 | 67 | 5.8* | 6.5* | 44
O=C(CSCc1ccc(Cl)cc1)NCc1ccccn1 | . | . | 96 | . | . | 107
COc1c(OC(C)=O)ccc(/C=C/c2ccc3cccc(OCc4ccccc4)c3n2)c1[N+](=O)[O-] | . | . | 56 | . | . | 52
O=C(Cn1cnc2c(nnn2Cc2ccc(Cl)cc2)c1=O)NCc1ccco1 | 11 | 100 | 77 | 92 | 76 | 88
CCc1ccc(OCC(O)CN2CCC(CN3C(=O)c4cccc5cccc(c45)C3=O)CC2)cc1 (stereo not given) | . | . | 1.1* | . | . | 1.2*
COc1cc([N+](=O)[O-])ccc1NC(=O)CCCOc1cc(C)ccc1C | . | . | 79 | . | . | 70
COc1ccc(C(=O)c2c(C(F)(F)F)oc3c2C(=O)c2ccccc2C3=O)cc1 | -6 | 2.3* | 1.2* | 3.2* | 82 | 1.8*
COC(=O)/C(=N\Nc1ccc(Cl)cc1)Sc1nnc(-c2ccc(OC)cc2)n1C | . | . | 97 | . | . | 98
C[C@@H](C(=O)Nc1ccc2ccccc2c1)[C@H]1C[C@]1(C)[C@H](NS(=O)(=O)c1ccccc1)c1ccccc1 | . | . | 66 | . | . | 57
CCn1c2ccccc2c2cc(NC(=O)CSc3nnc(-c4ccc(OC)c(OC)c4)n3N)ccc21 | 7 | 107 | 52 | 83 | 22* | 61
COc1ccc(/C=N/n2cnc3c([nH]c4ccc(Br)cc43)c2=O)cc1CN1CCOCC1 | 5 | 8.7* | 67 | 23* | 3.7* | 83
COc1ccc2c(=O)c3c(=O)n(Cc4ccco4)c(-c4ccco4)nc3oc2c1 | -1 | 112 | 96 | 86 | 71 | 99
Nc1cc(N)nc(SCCOc2ccccc2F)n1 | 9 | 107 | 95 | 106 | 100 | 98
COc1cc(C#CC#CCN2CCCCC2)ccc1O | 11 | 94 | 70 | 98 | 3.6* | 75
COc1ccc(-c2nc(N)ncc2Oc2ccccc2Br)c(O)c1 | 8 | 84 | 93 | 92 | 38* | 92
CCOC(=O)C1CCCN(c2nc3ccccc3nc2C(C#N)C(=O)OCCOC)C1 (stereo not given) | 5 | 54 | 67 | 25* | 75 | 65
On1onc2c3cc(-c4ccccc4)nc3ccc21 | -1 | 23* | 1.8* | 40 | 6.0* | 1.2*
COc1cccc(NC(=O)Cc2nnc(SCC(=O)c3ccccc3)n2C)c1 | 6 | 87 | 66 | 80 | 32* | 72
CC(=O)Oc1cccc(N2C(=O)c3ccc(C(=O)O)cc3C2=O)c1 | 3 | 93 | 107 | 97 | 2.0* | 109
CCOc1ccc(NC(=O)Cn2nnc(-c3ccccc3NC(=O)CC)n2)cc1 | 1 | 89 | 87 | 94 | 80 | 85
Cc1ccc2[nH]c(=O)c(CN(CCCN(C)C)C(=O)Nc3ccc(Cl)cc3)cc2c1 | 6 | 64 | 15 | 62 | 3.0* | 16
CNC(=O)Cn1nc(C)c2ccccc2c1=O | 7 | 100 | 106 | 96 | 88 | 98
O=C(Cn1cc([N+](=O)[O-])cn1)NCc1cc2ccccc2[nH]1 | . | . | 96 | . | . | 87
CCc1ccc2oc(-c3cc(N)ccc3O)nc2c1 | 8 | 68 | 61 | 82 | 32* | 34
SMILES | Calb biofilm kill | Lung fibro prol | HCT116 bCat-KO | HUVEC inhibit | H69AR growth 86K | PTEN del growth
O=C(NCCCn1ccnc1)c1ccc(S(=O)(=O)N2CCCCCC2)cc1 | -8 | 94 | 104 | 103 | 91 | 108
O=C(Nc1ccccc1F)c1ccc(-n2cncn2)nc1 | . | . | 88 | . | . | 91
O=C(NC(Nc1nc2ccc([N+](=O)[O-])cc2s1)(C(F)(F)F)C(F)(F)F)c1ccccc1Cl | . | . | 1.7* | . | . | 1.4*
O=C(Oc1cccc(/C=N/Nc2nc(Nc3ccccc3)nc(N3CCOCC3)n2)c1)c1ccco1 | . | . | 33 | . | . | 24
COc1ccccc1-c1nn2c(-c3ccc(C(C)(C)C)cc3)nnc2s1 | 5 | 95 | . | 25* | 94 | .
CCCCn1c(SCC(=O)Nc2cc(C(F)(F)F)cc(C(F)(F)F)c2)nnc1C(CC)N(C)C (stereo not given) | . | . | 26 | . | . | 25
C=CCn1c(SCC(=O)NC(=O)c2cccc([N+](=O)[O-])c2)nnc1-c1ccccc1 | . | . | 95 | . | . | 92
CCc1cccc(C)c1NC(=O)COC(=O)c1c2c(nc3ccccc13)/C(=C\c1cccs1)CCC2 | . | . | 71 | . | . | 69
Cc1ccc(NC(=S)N(C)Cc2cn(C)c3ccccc23)cc1 | . | . | 81 | . | . | 78
O=C(NCCc1ccccc1)C1CCCN(S(=O)(=O)c2cccc3nsnc23)C1 (stereo not given) | . | . | 82 | . | . | 93
COC(=O)c1ccccc1NC(=O)C1CC(=O)N(c2ccc(C)c(C)c2)C1 (stereo not given) | 0 | 102 | 103 | 95 | 32* | 98
O=C1C(=O)N(CCCn2ccnc2)C(c2cccnc2)/C1=C(/O)c1ccc(Br)cc1 (stereo not given) | 5 | 94 | . | 100 | 99 | .
CC(C)(C)CC(=O)Nc1nnc(C(F)(F)F)s1 | 4 | 103 | 78 | 95 | 95 | 87
Nc1nc(Cl)cc(N2CCC(c3cc(-c4ccc(Cl)cc4Cl)n[nH]3)CC2)n1 | . | . | 3.2* | . | . | 4
O=C(COC(=O)Cc1ccc(S(=O)(=O)N2CCCCC2)s1)Nc1ccc2c(c1)OCO2 | 7 | 103 | 102 | 92 | 25* | 101
CCc1c(C)c(C#N)c2nc3ccccc3n2c1NCC1CCCO1 (stereo not given) | 7 | 100 | 92 | 104 | 32* | 100
Nc1c(C(=O)C2CC2)sc2nc(-c3cccs3)cc(C(F)(F)F)c12 | 4 | 101 | 34 | 32 | 12* | 25
N#Cc1c(SCC(N)=O)nc2c(c1-c1ccc(OCc3ccccc3)cc1)CCCC2 | 3 | 82 | . | 91 | 87 | .
COC(=O)c1c(C)n(-c2ccccc2)c2ccc(O)cc12 | 4 | 92 | 51 | 42 | 19* | 39
COC(=O)C1=C(N)c2c(F)cccc2C1(C#N)c1ccc(F)cc1 (stereo not given) | 0 | 100 | 85 | 89 | 77 | 78
Cc1ccccc1OCCCN1C(=O)C(=O)c2cccc(C)c21 | 1 | 81 | 53 | 74 | 17* | 44
CCOC(=O)CSc1nc(C2CC2)nc2ccccc12 | 8 | 88 | 100 | 90 | 97 | 102
CN1CCN(S(=O)(=O)c2ccc(Sc3nnnn3-c3ccccc3)c([N+](=O)[O-])c2)CC1 | . | . | 5.4* | . | . | 3.2*
CCOC(=O)Nc1c(C(=O)OC)[nH]c2cc(OC)ccc12 | 6 | 88 | . | 72 | 18* | .
CC12CCC(C(=O)N(CC(O)CN3CCCCC3)C1=O)C2(C)C (stereo not given) | . | . | 112 | . | . | 114
CCOC(=O)[C@H]1NN=C(C(=O)OC)[C@@H]1c1ccccc1 | . | . | 96 | . | . | 100
CCNc1nc(NC(C)C)nc(N(C#N)CCOc2ccccc2)n1 | 6 | 88 | 82 | 93 | 27* | 76
O=C(COc1ccccc1)Nc1cccc(-c2nc3cc4ccccc4cc3[nH]2)c1 | . | . | 1.7* | . | . | 1.1*
